Screening data (PubChem BioAssay)
Shown are actives, neighbours in structure and some others; about 3% of the full set was active somewhere.
V-ATPase pHluor – regulators of yeast V-ATPase proton pumping, primary screen, pHLuorin cytosolic pH fluorescence; AID 504577, 2011; S. cerevisiae; response, % at 10 µM; 350,000 tested, 0.37% active; in the data active = response mostly above about 7.3%, no sharp cut-off; inactive = mostly below about 5.4%; note: actives read high
T cruzi inh – inhibitors of intracellular T. cruzi growth, primary screen, luminescence, NIH3T3 host cells. inhibition, % (test concentration not listed). T. cruzi beta-gal in NIH3T3, 90 h. 300,000 tested, 1.4% active;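 active = mean inhibition across valid replicates above about 55%, limit read from the data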;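 note: signal also drops with host cell toxicity which is not excluded here; higher percent means less beta-gal luminescence so fewer parasites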
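System: NIH/3T3 fibroblasts plus reporter T. cruzi. Medium: DMEM plus 2% FBS. Probe or stimulus: 5000 reporter trypomastigotes per well. Compound: single 50 nL compound addition per well in DMSO. Incubation: co-culture of at least 90 h after 3 h attachment. Detection: GalScreen β-gal luminescence, detergent lysis, 60 min. Evaluation: parasite load inhibition, %.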
HIF activator – HIF pathway transcriptional activators, primary screen, cell-based, U2OS HRE-luciferase, luminescence; U2OS HRE-luciferase reporter; normalized: DMSO 0%, desferrioxamine 100%; activation, % at 7.5 µM (by protocol); 300,000 tested, 0.32% active; AID 1910, 2009;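 active = mean activation of at least 10% of the iron chelator positive control signal, with at least half of replicates also reaching 10%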
CR mimetic SO – reduction of superoxide in aged yeast, primary screen, HTS | superoxide response (% of plate mean), % at 10 µM | 330,000 tested, 0.18% active | S. cerevisiae aged cells, superoxide DHE fluorescence; active compounds read low;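 active = superoxide response under a set limit, about three screen SD below normal, cut at about 65% in these data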;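 note: yeast aged for seven days with compound at 30 °C before DHE staining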
AI-2 QS modul – Vibrio harveyi AI-2 quorum sensing modulators, primary screen, JMH597 strain, luminescence/OD600 ratio; Vibrio harveyi JMH597 AI-2 luminescence/OD600 ratio, 9 h; active compounds read low; strain lacks LuxN and CqsS sensors; 0 = neutral-control median; 300,000 tested, 0.4% active; activity change, % at 7.5 µM; in the data active = activity change below about -75%, passing the limit was not always enough;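 note: luminescence divided by OD600 gain over 9 h not by final OD600 alone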
CendR NRP1 mod – modulators of CendR peptide binding to NRP-1, primary screen, biochemical, fluorescence polarization, uHTS. AID 602438, 2012. inhibition, % at 25 µM. Neuropilin-1 (Homo sapiens), O14786. FAM-RPARPAR peptide binding to NRP-1. 360,000 tested, 0.85% active;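 active = inhibition or corrected inhibition above about 18%, plus a signal ratio from 0.5 to 1.5, limit read from the data, passing the limit was not always enough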
Each line names hits and unclear results; the compound was inactive in the other large screens; ! = repeats disagree.

CCCN1CC[C@@H]2c3cc(O)ccc3CC[C@@H]21	none (no result: T cruzi inh, HIF activator, AI-2 QS modul)
Fc1ccc(C[n+]2c(-c3ccccc3)cc(-c3ccccc3)cc2-c2ccccc2)cc1	T cruzi inh 55 (no result: V-ATPase pHluor, CendR NRP1 mod)
c1ccc(CNC2=NCCS2)cc1	CendR NRP1 mod 21.4
O=C1C=CC(=O)C2C1C1(Cl)C(Cl)=C(Cl)C2(Cl)C1(Cl)Cl (stereo not drawn)	CendR NRP1 mod 25.8 (no result: T cruzi inh, HIF activator, CR mimetic SO, AI-2 QS modul)
Fc1ccc(Cn2nnnc2C(c2ccc(Cl)cc2)N2CC=C(c3ccc(F)cc3)CC2)cc1 (stereo not drawn)	T cruzi inh 69.0
Oc1ccc(-[n+]2c(-c3ccccc3)cc(-c3ccccc3)cc2-c2ccccc2)cc1	none
COC(=O)C1=C(c2cccc(C#N)c2)C[C@@H]2CC[C@H]1N2C(=O)NCCO	CendR NRP1 mod 29 (no result: T cruzi inh, HIF activator, AI-2 QS modul)
CC1(C)N=C(c2ccccc2)[C@@H]2C(c3ccc([N+](=O)[O-])cc3)N21 (stereo partly drawn)	none
c1ccc2c(CNC3CCCCC3)c[nH]c2c1	none (no result: V-ATPase pHluor, CendR NRP1 mod)
COC(=O)C1=C(c2ccc(F)cc2OCc2ccccc2)C[C@@H]2CC[C@H]1N2C(=O)NC(C)C	none (no result: T cruzi inh, HIF activator, AI-2 QS modul)
Clc1ccc(C[n+]2c(-c3ccccc3)cc(-c3ccccc3)cc2-c2ccccc2)cc1	T cruzi inh 56
COc1ccc(-c2cc(=O)c3c(OC)c(OC)c(OC)cc3o2)cc1	none
CC(C)n1c(O)c(C2c3cc(Cl)ccc3Oc3[nH]c(=O)n(C(C)C)c(=O)c32)c(=O)[nH]c1=O (stereo not drawn)	V-ATPase pHluor 17.5 (no result: CR mimetic SO)
COC(=O)C1=C(c2cccc(C#N)c2)C[C@@H]2CC[C@H]1N2C(=O)N1CCCCC1	none (no result: T cruzi inh, HIF activator, AI-2 QS modul)
COC12C(COC(N)=O)C3=C(C(=O)C(C)=C(N)C3=O)N1CC1C2N1C (stereo not drawn)	T cruzi inh 58
CCCc1nnc(NC(=O)CCC(=O)N2CCC3(CC2)OCCO3)s1	none
CCCNC(=O)N1[C@H]2CC[C@@H]1C(C(=O)OC)=C(c1ccc(F)cc1F)C2	CendR NRP1 mod 32 (no result: T cruzi inh, HIF activator, AI-2 QS modul)
CC(C)[C@H]1C(=O)O[C@H](C(C)C)C(=O)N(C)[C@@H](C(C)C)C(=O)O[C@H](C(C)C)C(=O)N(C)[C@@H](C(C)C)C(=O)O[C@H](C(C)C)C(=O)N1C	T cruzi inh 55
O=C1NC(=O)N(Cc2ccco2)C(=O)/C1=C\c1cccn1CCOc1ccc(Cl)cc1	none
COc1cccc(-n2c(/C=C/c3ccccn3)nc3ccccc3c2=O)c1	none
Cc1cccc(CSc2nc3c(cc2C#N)CN(C)CC3)c1	T cruzi inh 58.6
Clc1ccc2sc(C3CCNCC3)nc2c1	none
c1ccc2c(CN3CCCCCCC3)c[nH]c2c1	T cruzi inh 70
CC(C)C[C@@H]1COc2cc(N3CCN(C)CC3)ccc2S(=O)(=O)N1	none (no result: V-ATPase pHluor, T cruzi inh, HIF activator, CR mimetic SO, AI-2 QS modul)
COC(=O)C1=C(c2ccc(Cl)c(C(F)(F)F)c2)C[C@@H]2CC[C@H]1N2C(=O)NCCNC(C)=O	CendR NRP1 mod 24 (no result: T cruzi inh, HIF activator, AI-2 QS modul)
O=[N+]([O-])c1ccc(-[n+]2c(-c3ccccc3)cc(-c3ccccc3)cc2-c2ccccc2)cc1	T cruzi inh 57
Fc1ccc(C2=CCN(C(c3ccc(Cl)cc3)c3nnnn3Cc3ccccc3)CC2)cc1 (stereo not drawn)	none
Clc1ccc(CNCCc2ccc3c(c2)OCO3)cc1	none
C[C@]12CC[C@H](O)CC1=CC(=O)C1C2CC[C@]2(C)C(=O)[C@H](O)CC12 (stereo partly drawn)	CendR NRP1 mod 19.4 (no result: T cruzi inh, HIF activator, AI-2 QS modul)
CN(C)P1(=O)N(C)CCN1C	none (no result: V-ATPase pHluor, T cruzi inh, HIF activator, CR mimetic SO, AI-2 QS modul)
CCC(COC(=O)c1cc(OC)c(OC)c(OC)c1)(c1ccccc1)N(C)C (stereo not drawn)	CendR NRP1 mod 23!
COC(=O)C1=C(c2cccc(C#N)c2)C[C@@H]2CC[C@H]1N2C(=O)N1CCC(O)CC1	CendR NRP1 mod 25 (no result: T cruzi inh, HIF activator, AI-2 QS modul)
C=CCN1C(=O)/C(=C/c2cccs2)C(=O)NC1=S	none
CCOc1ccc(-c2cc(C)[n+](CCc3ccc(OC)c(OC)c3)c(-c3ccc(OCC)cc3)c2)cc1	none
